Among the data in ChEMBL document CHEMBL1139831, “The influence of modifications in imide fragment structure on 5-HT(1A) and 5-HT(7) receptor affinity and in vivo pharmacological properties of some new 1-(m-trifluoromethylphenyl)piperazines” (Bioorg Med Chem, 2007) are deltaT, Activity and Ki values, retold here.

Usually Ki stands for a measure of affinity in units of concentration, obtained from inhibition or displacement. A low value points to a stronger hold on the target.

For assay [1], the species on record is Mus musculus. The following applies: Swiss Albino, 10 mg/kg.
Assay [2] concerns Rattus norvegicus. Nature of the assay: Effect on lower lip retraction in Wistar rat at 20 mg/kg. It counts as functional. The method in brief: (§1)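 Male Wistar rats (290–310 g) dosed ip in 1% Tween 80 (2 ml/kg), caged singly; lower lip retraction scored 15, 30 and 45 min after dosing as 0 (incisors not visible), 0.5 (partly) or 1 (completely visible), totals up to 3 per rat. n = 6 per group; one-way ANOVA followed by Dunnett's test.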

The subject of assay [3] is Rattus norvegicus. Description: Effect on 8-OH-DPAT-induced lower lip retraction in Wistar rat at 20 mg/kg. It counts as functional.
Assay [4] relates to Rattus norvegicus. Nature of the assay: Effect on 8-OH-DPAT-induced lower lip retraction in Wistar rat at 10 mg/kg. It counts as functional.
For assay [5], the species on record is Mus musculus. The note with it: Swiss Albino, 5 mg/kg.
The next assay concerns the target D(2) dopamine receptor (Rattus norvegicus, UniProt P61169). Description: Displacement of [3H]spiperone from dopamine D2 receptor in rat striatal membranes. It counts as cell membranes, Membrane. Put shortly:
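Competition binding on rat striatal membranes using [3H]-spiperone, butaclamol for nonspecific binding; filtration through GF/B filters and scintillation counting. Run at two compound concentrations, each in triplicate, and affinity expressed as estimated Ki.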
For orientation: In a radioligand displacement assay an active substance lowers the binding of a labelled ligand.

The species entered for assay [6] is Mus musculus. The following applies: Swiss Albino, 5 mg/kg. The source holds these as a separate data set.
The species entered for assay [7] is Mus musculus. The following applies: Swiss Albino, 10 mg/kg. This is another data set of the same source.
The species entered for assay [8] is Mus musculus. The note with it: Swiss Albino, 5 mg/kg. The source holds these as a separate data set.
The species named for assay [9] is Mus musculus. The following applies: Swiss Albino, 10 mg/kg. This is another data set of the same source.
Assay [10] is filed under the species Mus musculus. The note with it: Swiss Albino, 10 mg/kg. The source holds these as a separate data set.
For assay [11], the target named is 5-hydroxytryptamine receptor 7 (Homo sapiens, UniProt P34969). Nature of the assay: Displacement of [3H]5-CT from human 5HT7 expressed in HEK293 cells. It counts as cell-based. Put shortly: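 HEK293 cells stably transfected with human 5-HT7(b) cDNA; membranes (10 µg protein) incubated 1 h at 37 °C in 50 mM Tris-HCl pH 7.4 with 4 mM MgCl2, 0.1 mM pargyline, 0.1% ascorbic acid, 0.5 nM [3H]-5-CT and 7–9 test concentrations in triplicate; 10 µM 5-HT defines nonspecific binding. GF/B filtration, scintillation counting; Ki via Cheng-Prusoff from ≥3 experiments.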

Assay [12] can be described thus: Displacement of [3H]prazosin from adrenergic alpha1 receptor in rat cortical membranes. It counts as cell membranes, Membrane. Put shortly:
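Rat cortical membranes with [3H]-prazosin; phentolamine defines nonspecific binding. 7–9 drug concentrations in triplicate, at least three separate experiments; stopped by GF/B filtration with three ice-cold buffer washes, bound radioactivity by liquid scintillation counting; Ki from non-linear regression and Cheng-Prusoff equation.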

For assay [13], the system named is Rattus norvegicus. Nature of the assay: Effect on lower lip retraction in Wistar rat at 10 mg/kg. It counts as functional. Put shortly:
as §1

The species named for assay [14] is Mus musculus. The note with it: Swiss Albino, 5 mg/kg. This is another data set of the same source.
Assay [15] has as its target T1, 5-hydroxytryptamine receptor 1A (Rattus norvegicus, UniProt P19327).
T1 sequence (P19327 whole entry): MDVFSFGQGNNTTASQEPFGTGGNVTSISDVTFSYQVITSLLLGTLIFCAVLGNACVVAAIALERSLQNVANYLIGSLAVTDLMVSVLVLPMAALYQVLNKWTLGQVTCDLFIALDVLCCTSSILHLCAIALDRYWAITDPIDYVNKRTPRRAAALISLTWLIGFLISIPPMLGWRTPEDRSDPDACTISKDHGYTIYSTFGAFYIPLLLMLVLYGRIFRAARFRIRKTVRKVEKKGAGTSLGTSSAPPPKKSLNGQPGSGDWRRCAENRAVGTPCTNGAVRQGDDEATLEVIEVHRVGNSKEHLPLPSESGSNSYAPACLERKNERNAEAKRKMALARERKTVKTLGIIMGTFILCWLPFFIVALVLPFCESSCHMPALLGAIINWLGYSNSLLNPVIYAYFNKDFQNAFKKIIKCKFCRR
Description: Displacement of [3H]8-OH-DPAT from 5HT1A in rat hippocampal membranes. It counts as cell membranes, Hippocampus, Membrane. The method in brief:
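Rat hippocampal membranes, [3H]-8-OH-DPAT as radioligand, 5-HT defining nonspecific binding. 7–9 drug concentrations run in triplicate, at least three separate experiments. Filtration through GF/B filters with three ice-cold buffer washes, scintillation counting. Ki from non-linear regression of binding isotherms via Cheng-Prusoff equation.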

Assay [16] relates to Rattus norvegicus. Description: Effect on lower lip retraction in Wistar rat at 0.1 mg/kg. It counts as functional. The method in brief: as §1
For assay [17], the system named is Rattus norvegicus. Description: Effect on 8-OH-DPAT-induced lower lip retraction in Wistar rat at 0.1 mg/kg. It counts as functional.
The species named for assay [18] is Mus musculus. The note with it: Swiss Albino, 10 mg/kg. This is another data set of the same source.
The species entered for assay [19] is Mus musculus. The following applies: Swiss Albino, 10 mg/kg. This is another data set of the same source.

Chain of 5-hydroxytryptamine receptor 7 (P34969 whole entry): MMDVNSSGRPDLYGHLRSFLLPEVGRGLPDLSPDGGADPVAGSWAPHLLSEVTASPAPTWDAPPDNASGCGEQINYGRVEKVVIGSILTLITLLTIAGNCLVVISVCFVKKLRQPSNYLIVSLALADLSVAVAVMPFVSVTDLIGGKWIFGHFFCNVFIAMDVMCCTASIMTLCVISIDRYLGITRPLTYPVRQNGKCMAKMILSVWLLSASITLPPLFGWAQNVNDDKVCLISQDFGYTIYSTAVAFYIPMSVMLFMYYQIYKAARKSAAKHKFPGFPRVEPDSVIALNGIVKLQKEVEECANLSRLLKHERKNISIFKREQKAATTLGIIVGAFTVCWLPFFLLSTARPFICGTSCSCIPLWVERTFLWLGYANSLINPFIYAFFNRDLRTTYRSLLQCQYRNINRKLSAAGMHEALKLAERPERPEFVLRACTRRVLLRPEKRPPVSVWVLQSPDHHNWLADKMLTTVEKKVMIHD
Chain of D(2) dopamine receptor (P61169 whole entry): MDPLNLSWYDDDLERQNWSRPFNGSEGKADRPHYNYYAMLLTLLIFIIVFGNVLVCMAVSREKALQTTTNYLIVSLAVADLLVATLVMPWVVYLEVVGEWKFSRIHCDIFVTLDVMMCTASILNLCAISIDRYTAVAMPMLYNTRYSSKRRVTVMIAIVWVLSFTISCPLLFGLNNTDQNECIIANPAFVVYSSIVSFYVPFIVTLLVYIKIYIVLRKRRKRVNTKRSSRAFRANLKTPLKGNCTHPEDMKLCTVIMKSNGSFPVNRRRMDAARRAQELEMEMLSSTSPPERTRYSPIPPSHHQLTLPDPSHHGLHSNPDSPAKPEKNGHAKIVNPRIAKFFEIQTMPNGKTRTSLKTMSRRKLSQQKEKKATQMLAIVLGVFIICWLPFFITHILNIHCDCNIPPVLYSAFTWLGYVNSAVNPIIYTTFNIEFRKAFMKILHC

With `CC1C(=O)N(CCCCN2CCN(c3cccc(C(F)(F)F)c3)CC2)C(=O)C1C` (stereo unspecified), the deltaT was -0.2 °C in the assay listed under Mus musculus [1]; -0.2 °C in the assay listed under Mus musculus [5]; 0 °C in the assay filed under Mus musculus [6]; -0.1 °C in the assay listed under Mus musculus [7]; -0.6 °C in the assay listed under Mus musculus [8]; -0.4 °C in the assay listed under Mus musculus [9]. The deltaT was -0.2 °C in the assay listed under Mus musculus [10] and -0.4 °C in the assay listed under Mus musculus [14]. In addition, the Activity came out at 1.3 with Rattus norvegicus [2], 0.2 in the assay on Rattus norvegicus [3], 1.4 in the assay on Rattus norvegicus [4] and 1.3 in the assay on Rattus norvegicus [13]. For the same molecule, the Ki came to 4370 nM on D(2) dopamine receptor, 107 nM in assay [11], 48 nM in [12] and 2.2 nM in assay [15].

Consider `COc1ccccc1N1CCN(CCN(C(=O)C2CCCCC2)c2ccccn2)CC1` [WAY-100,635], for which the Activity with Rattus norvegicus [16] was found to be 0; in the assay on Rattus norvegicus [17], 0.2.

As for `O=C1C2CC=CCC2C(=O)N1C1CCC(N2CCN(c3cccc(C(F)(F)F)c3)CC2)CC1` (stereo unspecified), the deltaT in the assay listed under Mus musculus [1] was -1 °C; in the assay listed under Mus musculus [18] it was -0.3 °C; in the assay listed under Mus musculus [5] it was -0.4 °C; in the assay filed under Mus musculus [6], -0.1 °C; in the assay listed under Mus musculus [7], -1.7 °C; in the assay listed under Mus musculus [8], -0.7 °C. In addition, the deltaT in the assay filed under Mus musculus [9] was -1.1 °C; in the assay filed under Mus musculus [10] it was -1.3 °C; in the assay listed under Mus musculus [19], -0.5 °C; in the assay listed under Mus musculus [14], -0.4 °C. Besides, the Activity with Rattus norvegicus [2] was found to be 1.3; in the assay with Rattus norvegicus [3], 1.9; with Rattus norvegicus [4], 2.1; in the assay with Rattus norvegicus [13] it was 0.7. The Ki was 4680 nM at D(2) dopamine receptor, 335 nM in assay [11], 43 nM in assay [12] and 1.5 nM in [15].
